Results published in paper PMC2911241 (Letters in drug design & discovery, 2010).
Like-named read-outs stand apart in the source and are kept apart here.

Assays:
K562 cells = assay: Cell cycle analysis by flow cytometry; format: cell-based, human; settings: for Cell cycle percentage G0/G1 / Cell cycle percentage G2/M / Cell cycle percentage S: K562 cells treated at the IC50, calculated using living cells, mean ± SE; for Effect on cell cycle distribution (in words): K562 cells, each compound at the IC50 value
Outline: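 K562 cells grown in RPMI 1640 with 10% FCS, 2 mM L-glutamine, penicillin (100 U/ml) and streptomycin (100 μg/ml) at 37 °C under 5% CO2, then exposed to test compound. Cells washed once in ice-cold PBS and resuspended at 1×10^6/mL in hypotonic propidium iodide (50 μg/mL, 0.1% sodium citrate, 0.03% NP-40) for 30 min. Single-parameter flow cytometry DNA histograms; phase percentages from living cells; hypodiploid peak scored as apoptotic.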

tubulin = assay: Inhibition of [3H]colchicine binding to tubulin; settings: for Colchicine binding % ±SD (inhibition of [3H]colchicine binding): tubulin, colchicine and tested compound at 1, 5 and 1 μM
Outline: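 Purified tubulin incubated with [3H]colchicine and test compound for 10 min at 37 °C. Read-out is percent inhibition of radiolabelled colchicine binding. Combretastatin A-4 served as reference at 1 μM.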

[1] = system: human chronic myelogenous K562 leukemia cells; assay: Cell proliferation analysis, K562 cells; format: cell-based; settings: for IC50: Homo sapiens
Outline: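 K562 cells grown in RPMI 1640 with 10% FCS, 2 mM L-glutamine, […] and penicillin/streptomycin at 37°C, 5% CO2. DMSO stocks (1 mg/mL) diluted in medium. Cells (1×10^4/well) exposed to increasing concentrations for 24 h at 37°C, then counted electronically. IC50 is 50% growth inhibition vs untreated controls. Duplicate cultures per concentration, repeated experiments, mean ± SE.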

[2] = system: murine lymphocytic L1210 leukemia cells; assay: Cell proliferation analysis, L1210 cells; format: cell-based; settings: for IC50: Mus musculus, L1210, 24 h, read-out: IC50 L1210
Outline: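 Murine L1210 cells maintained at 1×10^6 cells/mL in RPMI 1640 with 10% FCS, 2 mM L-glutamine, […] and penicillin/streptomycin (37 °C, 5% CO2). DMSO stocks (1 mg/mL) diluted in medium. 1×10^4 cells/well exposed to increasing concentrations for 24 h at 37 °C; cell number/mL counted on a Coulter counter. IC50 relative to untreated controls, duplicate cultures per concentration, mean ± SE of ≥3 independent experiments.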

[3] = K562, 24 h, read-out: IC50 K562
[4] = K562, read-out: IC50 (nM) in Table 3

| SMILES | Cell cycle percentage G0/G1 (K562 cells) [%] | Cell cycle percentage G2/M (K562 cells) [%] | Cell cycle percentage S (K562 cells) [%] | Colchicine binding % ±SD (inhibition of [3H]colchicine binding) (tubulin) [%] | IC50 [1, 3] [nM] | IC50 [1, 4] [nM] | IC50 [2] [nM] | also measured |
| --- | --- | --- | --- | --- | --- | --- | --- | --- |
| COc1ccc2c(NC(C)=O)c(C(=O)c3cc(OC)c(OC)c(OC)c3)oc2c1 [Compound 3i, N-[6-Methoxy-2-(3,4,5-trimethoxybenzoyl)-1-benzofuran-3-yl]acetamide] | 27±5 | 37±6 | 36±8 | 51±7 | 27 ± 10 | 85 | – | – |
| COc1ccc2c(NC(=O)CCl)c(C(=O)c3cc(OC)c(OC)c(OC)c3)oc2c1 [Compound 3j, 2-Chloro-N-[6-methoxy-2-(3,4,5-trimethoxybenzoyl)-1-benzofuran-3-yl]acetamide] | 23±4 | 33±5 | 44±7 | 47±5 | 30 ± 20 | 400 | – | Effect on cell cycle distribution (in words) (K562 cells): caused cells to accumulate in late S phase |
| COc1ccc2c(NC(=O)CBr)c(C(=O)c3cc(OC)c(OC)c(OC)c3)oc2c1 [Compound 3k, 2-Bromo-N-[6-methoxy-2-(3,4,5-trimethoxybenzoyl)-1-benzofuran-3-yl]acetamide] | 6±1 | 67±8 | 27±4 | 49±2 | 180 ± 30 | 212 | – | – |
| COc1ccc2c(NC(=O)CI)c(C(=O)c3cc(OC)c(OC)c(OC)c3)oc2c1 [Compound 3l, 2-Iodo-N-[6-methoxy-2-(3,4,5-trimethoxybenzoyl)-1-benzofuran-3-yl]acetamide] | 23±3 | 21±3 | 56±4 | 54±1 | 64 ± 20 | 115 | – | Effect on cell cycle distribution (in words) (K562 cells): caused an increase in the percentage of cells in S phase |
| COc1cc(C(=O)c2sc3c(C)cccc3c2NC(=O)CCl)cc(OC)c1OC [Compound 3z, 2-Chloro-N-[7-methyl-2-(3,4,5-trimethoxybenzoyl)-1-benzothien-3-yl]acetamide] | – | – | – | – | 40 ± 20 | – | 50 | – |
| COc1cc(C(=O)c2sc3cc(C)ccc3c2NC(=O)CO[N+](=O)[O-])cc(OC)c1OC [Compound 4c, 2-{[6-Methyl-2-(3,4,5-trimethoxybenzoyl)-1-benzothien-3-yl]amino}-2-oxoethyl nitrate] | – | – | – | – | 30 ± 20 | – | 280 ± 30 | fold increase in potency relative to 4b ([1]; against K562 cells): 20 fold |
| COc1cc(C(=O)c2sc3c(C)cccc3c2NC(=O)CO[N+](=O)[O-])cc(OC)c1OC [Compound 4d, 2-{[7-Methyl-2-(3,4,5-trimethoxybenzoyl)-1-benzothien-3-yl]amino}-2-oxoethyl nitrate] | – | – | – | – | 50 ± 10 | – | – | fold more potent than 4c ([2]; against L1210 cells): about 5 fold |
| C=C(Br)C(=O)Nc1c(C(=O)c2cc(OC)c(OC)c(OC)c2)oc2ccccc12 [Compound 5a, 2-Bromo-N-[2-(3,4,5-trimethoxybenzoyl)-1-benzofuran-3-yl]acrylamide] | – | – | – | – | 5100 ± 70 | – | 530 | fold more active than amino counterpart 2a ([2]; against L1210 cells): 60 fold |
| C=C(Br)C(=O)Nc1c(C(=O)c2cc(OC)c(OC)c(OC)c2)oc2c(OC)cccc12 [Compound 5d, 2-Bromo-N-[7-methoxy-2-(3,4,5-trimethoxybenzoyl)-1-benzofuran-3-yl]acrylamide] | – | – | – | – | 55900 ± 4600 | – | 26800 ± 3200 | – |
| C=C(Br)C(=O)Nc1c(C(=O)c2cc(OC)c(OC)c(OC)c2)sc2cc(C)ccc12 [Compound 5f, 2-Bromo-N-[6-methyl-2-(3,4,5-trimethoxybenzoyl)-1-benzothien-3-yl]acrylamide] | – | – | – | – | 940 ± 60 | – | 59 | – |
| COc1ccc(/C=C\c2cc(OC)c(OC)c(OC)c2)cc1O [combretastatin A-4, reference compound] | – | – | – | – | – | – | – | Inhibition of colchicine binding (tubulin; combretastatin A-4 at 1 μM, generally observed): 85–90% |
